Measurements published in ChEMBL document CHEMBL2169848, “Synthesis physicochemical profile and PAMPA study of new NO-donor edaravone co-drugs” (Bioorg Med Chem, 2012).
Calls of active or inactive are those of the source. The calls are words filed in the database; no cut-off is given here.

Assays:
Thoracic aorta [1] = test: Vasodilatory activity in Wistar rat thoracic aorta assessed as inhibition of L-phenylephrine-induced contraction in presence of 1 uM 1H-[1,2,4]oxadiazolo[4,3-a]quinoxalin-1-one; assay type: functional, tissue-based
Procedure, shortened: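 Same rat aorta strip protocol with 1 µM L-phenylephrine precontraction. 1 µM ODQ was added 5 min before contraction, pre-incubating for at least 30 min before the vasodilator. Isometric recording; EC50 (±SEM) in µM from at least five experiments.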

Thoracic aorta [2] = test: Vasodilatory activity in Wistar rat denuded thoracic aorta assessed as inhibition of L-phenylephrine-induced contraction; assay type: functional, tissue-based
Procedure, shortened: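 Endothelium-denuded thoracic aorta strips from male Wistar rats (180–200 g) in gassed Krebs-type buffer at 37 °C, pH 7.4. Strips equilibrated 1.5 h, then contracted with 1 µM L-phenylephrine. Cumulative concentrations added at plateau and isometric tension recorded. EC50 (±SEM) in µM from at least five experiments.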

[3] = Half life in 5% DMSO/0.1 M KCl by RP-HPLC analysis; assay type: physicochemical; settings: for half-life: 5% DMSO/0.1 M KCl
Procedure, shortened: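 10 mM DMSO stock added to water with 0.1 M KCl to give 5% DMSO (v/v), then filtered. Room temperature. Compound followed by RP-HPLC (C18, methanol/water gradient, 240 nm), calibration 1–200 µM. Half-life from n = 3.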

[4] = Half life in Wistar rat liver homogenate at 200 uM by RP-HPLC analysis; assay type: ADME, tissue-based
Procedure, shortened: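 Liver from male Wistar rats (200–250 g), 20% homogenate spun at 8000g. Incubated at 37 °C in Tris-HCl/KCl 100/150 mM, pH 7.4, with 6.4 mg protein/mL, 2 mM GSH and 1 mM NADPH. Compound 200 µM final, added from a 10 mM acetonitrile stock. Aliquots deproteinized with cold acetonitrile and analysed by RP-HPLC. Half-life from n = 3.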

[5] = Half life in 0.1 M HCl/MeOH 60/40 (v/v) mixture by RP-HPLC analysis; assay type: physicochemical
Procedure, shortened: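 Methanolic compound solution (0.5 mM, 2 mL) diluted to 10 mL with 0.1 M HCl/MeOH 60/40 (v/v) and kept at 37 °C. Aliquots taken at intervals and analysed by RP-HPLC (C18, acetonitrile/water gradient, 240 nm) with calibration over 1–200 µM. Half-life from n = 3.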

[6] = Lipophilicity, log P of the compound in octanol-buffer at pH 7 by HPLC analysis; assay type: physicochemical
Procedure, shortened: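 Retention measured by isocratic RP-HPLC on an RP-amide-C16 column at 30 °C. Mobile phase was pH 7.0 phosphate buffer/methanol, 30–70%, ionic strength 20 mM; uracil used as dead-time marker. log kw extrapolated from at least four methanol ratios, each injected at least three times. Converted to logPoct via a reference line of 63 compounds.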

[7] = Half life in human serum at 250 uM by RP-HPLC analysis; assay type: ADME, cell-free
Procedure, shortened: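 Compound added from a 10 mM methanol stock to human serum (male AB plasma) at 37 °C, final 250 µM. Aliquots taken at intervals and deproteinized with acetonitrile containing 0.1% TFA, then centrifuged and filtered. Analysed by RP-HPLC. Half-life from n = 3.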

Liver [8] = test: Induction of nitrite production in Wistar rat liver homogenate at 200 uM by griess method; assay type: functional, tissue-based; settings: TDE = time-dependent effect
Procedure, shortened: (§1)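 Male Wistar rat liver homogenate (6.4 mg protein/mL; 2 mM GSH, 1 mM NADPH; Tris-HCl/KCl pH 7.4; 37 °C) with compound at 200 µM final. Deproteinized filtrate mixed with Griess reagent: nitrite after 10 min at 37 °C; nitrite+nitrate after VCl3 reduction, 45 min at 37 °C. Absorbance at 540 nm, calibration 1–100 µM. Expressed as %mol per mol compound, n = 3.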

Mus musculus = test: Induction of nitrite release in mouse assessed as nitrite AUC (0 to 24 hrs) at 10 mg/kg, po measured over 24 hrs by LC-MS/MS analysis; assay type: organism-based; set-up: time < 24 hr, dose 10 mg/kg, route oral; settings: in vivo
Procedure, shortened: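 Mice dosed orally at 10 mg/kg in imwitor742/tween80 50/50; blood drawn at fixed times over 24 h and precipitated with 3 volumes acetonitrile. Nitrite converted to naphtotriazole with DAN (1 mM, 10 µL per 200 µL sample) at room temperature and measured by LC-MS/MS against a 0.01-10 µM NAT calibration; basal level and conversion factor from spikes; AUC0-24h.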

Liver [9] = test: Induction of nitrate production in Wistar rat liver homogenate at 200 uM by griess method; assay type: functional, tissue-based; settings: TDE = time-dependent effect; procedure, shortened: as §1
Liver [10] = test: Induction of nitrite production in Wistar rat liver homogenate at 200 uM after 5 hrs by griess method; assay type: functional, tissue-based; procedure, shortened: as §1
Liver [11] = test: Induction of nitrate production in Wistar rat liver homogenate at 200 uM after 5 hrs by griess method; assay type: functional, tissue-based; procedure, shortened: as §1
[12] = Permeability of the compound by PAMPA-HDM method; assay type: ADME
Procedure, shortened: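 96-well polycarbonate filters impregnated with 5% hexadecane in hexane. Donor held compound in water with 5% DMSO and 100 mM KCl; acceptor held the same medium. Incubated at room temperature with shaking at 150 rpm for 1–6 h. Both compartments quantified by RP-HPLC. logPe and retention R calculated with correction for hydrolysis; membrane integrity checked by electrical resistance.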

SMILES	EC50 (Thoracic aorta [1])	EC50 (Thoracic aorta [2])	inhibition (Thoracic aorta [2])	half-life [3]	half-life at 200 µM [4]	half-life [5]	logD [6]	half-life at 250 µM [7]	also measured
CC(C)(CCCCO[N+](=O)[O-])C(=O)O	> 100 µM	8.9 µM	Dose-dependent effect	–	–	–	–	–	–
O=[N+]([O-])OCCCCCCO	> 100 µM	1.5 µM	Dose-dependent effect	–	–	–	–	–	–
Cc1cc(OC(=O)OCCCCCCO[N+](=O)[O-])n(-c2ccccc2)n1	–	–	–	1500 min	< 1 min	240 min	4.39	< 1 min	–
Cc1cc(OC(=O)C(C)(C)CCCCO[N+](=O)[O-])n(-c2ccccc2)n1	> 100 µM	11 µM	Dose-dependent effect	1320 min	2 min	1440 min	4.3	13.3 min	Activity (Liver [8]): tde; AUC (Mus musculus): 1790 µM·min; Activity (Liver [9]): tde
Cc1cc(OC(=O)C(C)(C)CO[N+](=O)[O-])n(-c2ccccc2)n1	–	–	–	2160 min	< 1 min	114 min	3.55	1.9 min	–
Cc1cc(OC(=O)OCCCCC(CO[N+](=O)[O-])O[N+](=O)[O-])n(-c2ccccc2)n1 (stereo unspecified)	–	–	–	360 min	< 1 min	186 min	4.63	< 1 min	Activity (Liver [10]): Active; Activity (Liver [11]): Active
Cc1cc(OC(=O)c2ccc(CCCO[N+](=O)[O-])cc2)n(-c2ccccc2)n1	–	–	–	–	< 1 min	780 min	4.76	4 min	log Pe [12]: ND(Insoluble); t1/2 [3]: ND(Insoluble)
O=C(O)c1ccc(OCC(CO[N+](=O)[O-])O[N+](=O)[O-])cc1 (stereo unspecified)	–	–	Dose-dependent effect	–	–	–	–	–	–
O=C(O)c1ccc(CCCO[N+](=O)[O-])cc1	> 100 µM	–	Dose-dependent effect	–	–	–	–	–	–
CC(C)(CCC(CO[N+](=O)[O-])O[N+](=O)[O-])C(=O)O (stereo unspecified)	> 100 µM	4.2 µM	Dose-dependent effect	–	–	–	–	–	–
O=C(O)c1ccc(CC(CO[N+](=O)[O-])O[N+](=O)[O-])cc1 (stereo unspecified)	> 100 µM	–	Dose-dependent effect	–	–	–	–	–	–
Cc1cc(OC(=O)c2ccc(OCC(CO[N+](=O)[O-])O[N+](=O)[O-])cc2)n(-c2ccccc2)n1 (stereo unspecified)	–	–	–	–	< 1 min	1500 min	5.14	7.8 min	log Pe [12]: ND(Insoluble); Activity (Liver [10]): Active; Activity (Liver [11]): Active; t1/2 [3]: ND(Insoluble)
